STEP block: STEP phosphatase inhibitors, primary screen, biochemical, fluorescence intensity, uHTS. Tyrosine-protein phosphatase non-receptor type 5 (Homo sapiens), P54829. recombinant STEP, OMFP fluorogenic substrate. inhibition, % at 20 µM. 360,000 compounds, 0.25% hits. AID 588621, 2011;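 active = inhibition at 20 µM, scaled per plate between control wells, above about 37%, limit read from the data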
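material = STEP tyrosine phosphatase | reagent = fluorogenic phosphatase substrate OMFP at 25 µM final | doses = single compound dose of 20 µM, 1% DMSO final | schedule = 20 min reaction, room temperature, in the dark | measured by = fluorescence, 480/540 nm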
Scp1 inh: Scp-1 phosphatase inhibitors, primary screen, biochemical, colorimetric, uHTS. Recombinant Scp1, phosphopeptide, malachite green phosphate absorbance. inhibition, % at 20 µM. 340,000 compounds, 0.88% hits. AID 493091, 2011;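 active = inhibition above about 50% at 20 µM, limit read from the data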
Target sequence (Q9GZU7 76-261 limits assumed): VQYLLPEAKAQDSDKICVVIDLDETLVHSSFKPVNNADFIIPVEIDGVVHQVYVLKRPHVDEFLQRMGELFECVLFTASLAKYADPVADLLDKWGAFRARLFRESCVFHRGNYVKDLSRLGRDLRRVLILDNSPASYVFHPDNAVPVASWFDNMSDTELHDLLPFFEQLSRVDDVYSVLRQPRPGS
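Assay system: SCP-1 catalytic fragment, aa 76-261 | Buffer or medium: Tris acetate buffer pH 5.5 with MgCl2 and Tween-20 | Compound: One concentration, 20 µM, with 1.0% DMSO | Also added: Phospho 17-mer peptide substrate | Signal: Absorbance at 630 nm | Incubation: 45 min enzyme reaction at room temperature | Measure: % inhibition of SCP-1 phosphate liberation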
SUMO1-SIM PPI: modulators of SUMO1 protein-protein interactions, primary screen, biochemical, uHTS; Small ubiquitin-related modifier 1 (Homo sapiens), P63165; SUMO1 binding to a labelled peptide, TR-FRET, 1 h; inhibition, % at 20 µM; 360,000 compounds, 0.33% hits; in the data active = inhibition above about 37%
Target sequence (P63165 whole entry, looked up): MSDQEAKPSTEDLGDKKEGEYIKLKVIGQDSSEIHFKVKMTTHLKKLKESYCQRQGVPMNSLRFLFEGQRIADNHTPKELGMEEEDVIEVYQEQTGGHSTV
LMPTP block: LMPTP phosphatase inhibitors, primary screen, biochemical, fluorescence intensity, uHTS | AID 651560, 2012 | 360,000 compounds, 0.22% hits | recombinant LMPTP-A, OMFP fluorogenic substrate | inhibition, % at 20 µM;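 active = compounds that cut the enzyme signal by at least half of the control window in the single-dose screen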
Target sequence (P24666 whole entry, looked up): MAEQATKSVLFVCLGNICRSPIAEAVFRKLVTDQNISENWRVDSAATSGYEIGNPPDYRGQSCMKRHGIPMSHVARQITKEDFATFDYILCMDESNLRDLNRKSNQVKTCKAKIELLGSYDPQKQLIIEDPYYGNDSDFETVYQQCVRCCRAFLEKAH
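Test system: LMPTP-A phosphatase enzyme. Amount: LMPTP-A at 0.625 nM final in the reaction. Reagent: OMFP substrate, 400 µM final. Times: 50 min at room temperature. Signal: endpoint fluorescence intensity from OMFP dephosphorylation. Read-out basis: % inhibition. Benchmarks: no-enzyme and uninhibited controls.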
DNMT1 inh: human DNMT1 methyltransferase inhibitors, primary screen, biochemical, molecular beacon, fluorescence, HinP1I cleavage, uHTS; DNA (cytosine-5)-methyltransferase 1 (Homo sapiens), P26358; inhibition (reported as % activation of signal), % at 10 µM; 360,000 compounds, 0.83% hits; AID 588458, 2011; in the data active = inhibition above about 50%
Scp-1 conf: Scp-1 phosphatase inhibitors, retest, confirmation, biochemical, colorimetric, single concentration | shares compounds with Scp1 inh | recombinant SCP-1 catalytic domain, phosphate release, malachite green absorbance | inhibition, % at 20 µM | 2,500 compounds, 61% hits
MG interference: colorimetric readout interference by compounds, confirmation, artefact control for Scp-1 inhibitor project, biochemical, single concentration; shares compounds with Scp1 inh; Colorimetric interference counterscreen, malachite green absorbance 630 nm; apparent inhibition (interference), % at 20 µM; 2,500 tested, under 10 active; AID 540313, 2011;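 also: compounds added after enzyme reaction finished so only phosphate colour detection is probed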
Scp-1 Tm shift: Scp-1 binding by thermal shift, confirmation, orthogonal assay for Scp-1 inhibitor project, biophysical, differential scanning fluorimetry | AID 540329, 2011 | thermal shift relative to vanadate control, % at 40 µM | Recombinant SCP1, Sypro Orange thermal shift Tm | 1,500 compounds, 25% hits | shares compounds with Scp1 inh;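 active = substances whose mean melting-temperature shift, as a percentage of the reference inhibitor's shift, reaches about 5.3%, limit read from the data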
DNMT1 confirm: DNMT1 methyltransferase inhibitor retest, confirmation, biochemical, molecular beacon, fluorescence, single concentration; DNMT1 molecular beacon HinP1I cleavage; inhibition, % at 10 µM; 2,300 compounds, 8% hits; shares compounds with DNMT1 inh;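 active = average inhibition of at least 30% in the single-concentration confirmation test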
DNMT1 interf: beacon fluorescence artifact counter-screen; activation (fluorescence interference), % at 10 µM; 2,300 compounds, 1% hits; shares compounds with DNMT1 inh; DNMT1 molecular beacon spectral interference counterscreen, fluorescence 485/520;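 active = activation of at least 30% at 10 µM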;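 also: DNMT1 catalytic domain with a HinP1I cleavage step and a FAM/dabcyl DNA beacon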
STEP conf: STEP phosphatase inhibitor hit confirmation, biochemical, fluorescence intensity, single concentration | recombinant STEP, OMFP fluorogenic substrate | 520 compounds, 32% hits | shares compounds with STEP block | inhibition, % at 20 µM; call rule not given here
Of the large screens only hits and unclear results are named; the others gave an inactive call (follow-up assays come after a bar, where shown). This is a sample that favours compounds with a hit; in the whole collection about 1.7% have one here.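 The calls were made as follows, unless noted: active = inhibition of at least 30% at 20 µM; inactive = the rest.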

CSc1nc(NCCN(C)C)c2sc3nc(-c4ccco4)c4c(c3c2n1)CCC4	none
CC1(C(=O)NS(=O)(=O)C2CC2)CCN(C(=O)c2c(F)cccc2F)C1 (configuration not stated)	none (no result: Scp1 inh)
Cc1ccc(-n2c(C)nc3oc4ccccc4c(=O)c3c2=O)cc1	STEP block 49, Scp1 inh 68, LMPTP block 61, DNMT1 inh 99 | Scp-1 conf 61 | MG interference inactive | Scp-1 Tm shift inactive | DNMT1 confirm inactive | DNMT1 interf inactive | STEP conf 85
Cc1csc(=O)n1CCC(=O)OCC(=O)Nc1ccc(Cl)cn1	none
Cn1c(N)c(C(=O)COC(=O)/C=C/c2ccccc2F)c(=O)n(C)c1=O	none
Cc1c(CC(=O)O)c(=O)oc2c(C)c(OCc3ccc(F)cc3Cl)ccc12	STEP block 98, Scp1 inh 64, SUMO1-SIM PPI 84, LMPTP block 85 | Scp-1 conf 68 | MG interference inactive | Scp-1 Tm shift inactive | STEP conf 62
O=[N+]([O-])c1ccc(/C=N/n2c(-c3cccnc3)n[nH]c2=S)cc1	STEP block 56, Scp1 inh 60 | Scp-1 conf 52 | MG interference inactive | Scp-1 Tm shift inactive | STEP conf inactive
Cc1cc(NS(=O)(=O)c2ccc(NC(=O)Cc3ccc([N+](=O)[O-])cc3)cc2)nc(C)n1	none
Cc1csc2c(=O)sc(NC(=O)c3cccs3)nc12	STEP block 95, Scp1 inh 97, LMPTP block 69 | Scp-1 conf 63 | MG interference inactive | Scp-1 Tm shift inactive | STEP conf inactive
CCOc1ccc(S(=O)(=O)N(CC(=O)Nc2cccnc2)c2ccc(F)cc2)cc1	none
Clc1ccc(Br)cc1-c1nc(-c2ccncc2)no1	STEP block 65, Scp1 inh 102, LMPTP block 72 | Scp-1 conf 35 | MG interference inactive | Scp-1 Tm shift inactive | STEP conf inactive
Cc1cccc(NC(=O)CSCC(=O)Nc2ccccc2N2CCCC2)c1	none
Cc1cc(C(=O)N/N=C/c2ccc(-c3ccc([N+](=O)[O-])cc3Cl)o2)n[nH]1	STEP block 94, Scp1 inh 56, SUMO1-SIM PPI 68, LMPTP block 69 | Scp-1 conf 68 | MG interference inactive | Scp-1 Tm shift 8.7 | STEP conf 34
CCc1ccc(OCC(=O)Nc2ccc(-c3nc4ccccc4o3)c(O)c2)cc1	STEP block 66, Scp1 inh 100, DNMT1 inh 77 | Scp-1 conf 73 | MG interference inactive | Scp-1 Tm shift inactive | DNMT1 confirm inactive | DNMT1 interf inactive | STEP conf 19
C=CCC[C@H](Cc1ccc(F)cc1)C(=O)OC[C@@H](C)NC(=O)[C@@H](CC=C)CC(=O)N[C@H](CO)Cc1ccccc1	none
N#Cc1c(SCC(=O)Nc2ccc(Cl)cc2Cl)sc2c(O)cc(=O)[nH]c12	none
O=C(O)CSc1nc2sc3c(c2c(=O)n1-c1ccccc1)CCC3	none
CC1CCN(C2=NN3C(=N)/C(=C\c4ccc(OC(=O)c5ccco5)cc4)C(=O)N=C3S2)CC1	none
Cc1ccc(-c2nnn(CC(=O)NCC3CC3)n2)o1	none
COc1ccc(N2CC(C(=O)N[C@@H](CC(C)C)C(=O)NC3CCCCC3)CC2=O)cc1 (some centres not stated)	none
O=Cc1cn(-c2ccccc2)nc1-c1cc2cc(O)ccc2oc1=O	STEP block 60, Scp1 inh 64, SUMO1-SIM PPI 44, LMPTP block 55 | Scp-1 conf 53 | MG interference inactive | Scp-1 Tm shift inactive | STEP conf 79
C[C@H](CO)N1C[C@H](C)[C@@H](CN(C)C(=O)Nc2ccc(C(F)(F)F)cc2)Oc2ccc(NC(=O)c3ccncc3)cc2C1=O	STEP block 52, Scp1 inh 77, LMPTP block 64, DNMT1 inh 92 | Scp-1 conf inactive | MG interference inactive | DNMT1 confirm inactive | DNMT1 interf inactive | STEP conf inactive
Cc1ccc(N2C(=O)N(c3ccc(C)cc3)C3CS(=O)(=O)CC32)cc1 (configuration not stated)	none
Cn1c(NNC(=O)CCC2CCCCC2)cc(=O)n(C)c1=O	none | Scp-1 conf inactive | MG interference inactive
Cn1cccc1C(=O)N/N=C/c1c(Cl)cccc1Cl	none
Cc1noc(C)c1C(=O)N1CCC1(C)C(=O)NS(=O)(=O)c1ccc(Cl)cc1 (configuration not stated)	none (no result: Scp1 inh)
C[C@@H]1CN([C@@H](C)CO)C(=O)CCCn2nncc2CO[C@@H]1CN(C)C(=O)c1cc(-c2ccccc2)on1	none (no result: Scp1 inh)
CC(=O)Oc1ccc(/C=N\NC(=O)c2cc3c(ccc4ccccc43)o2)cc1	STEP block 90, Scp1 inh 92 | Scp-1 conf 69 | MG interference inactive | Scp-1 Tm shift inactive | STEP conf inactive
COc1ccc(-c2cnnc(N/N=C/c3ccc(-c4ccc([N+](=O)[O-])cc4)o3)n2)cc1	STEP block 50, Scp1 inh 108, LMPTP block 57 | Scp-1 conf 49 | MG interference inactive | Scp-1 Tm shift inactive | STEP conf inactive
CCc1cc(CNC(=O)c2ccc(OC3CCN(CCc4ccccc4)CC3)cc2)on1	STEP block 92, Scp1 inh 74 | Scp-1 conf 65 | MG interference inactive | Scp-1 Tm shift inactive | STEP conf inactive
